# Measurements reported in ChEMBL document CHEMBL1140036, “Novel glucagon receptor antagonists with improved selectivity over the glucose-dependent insulinotropic polypeptide receptor” (J Med Chem, 2008).
# Active and inactive are the calls of the source. The calls are words filed in the database; no cut-off is given here.
# What was measured:
# Glucagon receptor [1] = molecular target: Glucagon receptor (Homo sapiens, UniProt P47871); assay: Binding affinity to human cloned GluR expressed in BHK cells; type: cell-based
# Outline: (§1)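 Competitive binding on purified plasma membranes from BHK cells expressing the cloned human receptor (glucagon, GIP or GLP-1 receptor). The glucagon receptor protocol follows earlier published work, and the GIP and GLP-1 assays were done the same way.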
# [2] = molecular target: T1, Gastric inhibitory polypeptide receptor (Homo sapiens, UniProt P48546); assay: Binding affinity to human cloned GIPR expressed in BHK cells; type: cell-based; outline: as §1
# T1 sequence (P48546 whole entry): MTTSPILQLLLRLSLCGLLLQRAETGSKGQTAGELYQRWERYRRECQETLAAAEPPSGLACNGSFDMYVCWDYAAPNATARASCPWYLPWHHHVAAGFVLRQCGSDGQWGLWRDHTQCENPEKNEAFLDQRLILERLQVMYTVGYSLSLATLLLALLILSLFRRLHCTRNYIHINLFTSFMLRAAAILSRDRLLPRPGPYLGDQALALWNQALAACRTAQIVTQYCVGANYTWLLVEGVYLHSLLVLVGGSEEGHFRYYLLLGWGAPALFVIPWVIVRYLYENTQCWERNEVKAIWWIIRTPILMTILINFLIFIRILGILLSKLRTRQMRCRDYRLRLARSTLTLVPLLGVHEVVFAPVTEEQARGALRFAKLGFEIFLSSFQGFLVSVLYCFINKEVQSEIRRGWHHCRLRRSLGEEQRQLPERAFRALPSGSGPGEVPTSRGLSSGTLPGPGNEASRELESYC
# [3] = molecular target: Glucagon-like peptide 1 receptor (Homo sapiens, UniProt P43220); assay: Binding affinity to human cloned GLP1R expressed in BHK cells; type: cell-based; outline: as §1
# BHK = assay: Selectivity ratio of IC50 for human cloned GluR to IC50 for human cloned GLP1R expressed in BHK cells; type: cell-based
# Glucagon receptor [4] = molecular target: Glucagon receptor (Rattus norvegicus, UniProt P30082); assay: Binding affinity to GlucR in rat liver membrane; type: cell membranes
# Outline: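 Competitive binding on isolated rat liver membrane preparations, run by the same protocol as the human glucagon receptor binding assay.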
# Hepatocyte [5] = assay: Inhibition of glucagon-stimulated glycogenolysis in rat hepatocytes; type: functional, cell-based
# Outline: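 Isolated, cultured primary rat hepatocytes were loaded with glycogen and stimulated with 0.5 nM glucagon plus increasing compound concentrations in medium containing 0.1% HSA. Glucose released into the medium was measured after 60 min, and IC50 was derived.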
# Hepatocyte [6] = assay: Inhibition of adrenaline-stimulated glycogenolysis in rat hepatocytes up to 25 uM; type: functional, cell-based
# Outline: (§2)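 Glycogen-loaded cultured primary rat hepatocytes, either unstimulated (basal) or adrenaline-stimulated, in medium with 0.1% HSA. Compounds were tested at concentrations up to 25 µM, and glycogenolysis was read as glucose release.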
# Hepatocyte [7] = assay: Inhibition of basal glycogenolysis in rat hepatocytes up to 25 uM; type: functional, cell-based; outline: as §2
# Hepatocyte [8] = assay: Increase in lactate production in rat hepatocytes; type: functional, cell-based
# [9] = molecular target: T2, Gastric inhibitory polypeptide receptor (Rattus norvegicus, UniProt P43219); assay: Binding affinity to GIPR in rat liver membrane; type: cell membranes
# T2 sequence (P43219 whole entry): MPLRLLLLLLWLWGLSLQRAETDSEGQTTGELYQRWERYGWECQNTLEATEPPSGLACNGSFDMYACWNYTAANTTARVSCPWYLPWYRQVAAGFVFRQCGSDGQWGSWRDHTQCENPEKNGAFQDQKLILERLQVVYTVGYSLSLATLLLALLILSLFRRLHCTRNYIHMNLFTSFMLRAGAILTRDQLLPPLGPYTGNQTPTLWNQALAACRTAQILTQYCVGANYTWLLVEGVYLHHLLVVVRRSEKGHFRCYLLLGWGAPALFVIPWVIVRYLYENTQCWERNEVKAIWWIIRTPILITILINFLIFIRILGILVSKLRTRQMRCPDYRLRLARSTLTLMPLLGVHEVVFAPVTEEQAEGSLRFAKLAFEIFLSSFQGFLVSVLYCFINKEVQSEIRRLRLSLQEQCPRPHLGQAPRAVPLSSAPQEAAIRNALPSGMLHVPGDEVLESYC
# Pancreas = assay: Inhibition of GIP-stimulated insulin secretion in rat pancreas; type: functional, tissue-based
# Outline: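 Isolated perfused rat pancreas: 80 mg/dL glucose at 1-4 min, then 160 mg/dL glucose with compound at 5-50 min, and 500 pM GIP infused at 15-34 min. Portal outflow was collected each minute and insulin measured by radioimmunoassay; n = 4 per group.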
# [10] = Half life in Sprague-Dawley rat at 2 mg/kg, iv; type: ADME, organism-based; set-up: dose 2 mg/kg, route intravenous; settings: in vivo
# Outline: (§3)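 Fasted male Sprague-Dawley rats (~200 g) were given 2 mg/kg iv or 4 mg/kg po. Vehicle: 5% ethanol, 20% propylene glycol, 10% hydroxypropyl-β-cyclodextrin in phosphate buffer pH 7.5-8.0. EDTA blood was taken by heart puncture under CO2 at 5-360 min (iv) or 15-360 min (po). Plasma was analysed by HTLC-MS/MS, with noncompartmental PK analysis.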
# [11] = Oral bioavailability in Sprague-Dawley rat at 4 mg/kg; type: ADME, organism-based; settings: in vivo; outline: as §3
# Rattus norvegicus = assay: Inhibition of glucagon-stimulated increase in blood glucose levels in iv dosed Sprague-Dawley rat administered 5 mins before glucagon challenge; type: functional
# Outline: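 Nonfasted male Sprague-Dawley rats (200 g) were anaesthetized with sc fentanyl/fluanisone plus midazolam. Compound was given via jugular catheter at 0, 3 or 10 mg/kg, followed 5 min later by iv glucagon 3 µg/kg. Tail-tip blood glucose was sampled at 25 and 5 min before compound and 10 min after glucagon. Response = 10-min value minus mean basal.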
# Mus musculus = assay: Reduction of hyperglycemia in leptin-deficient obese type-2 diabetes ob/ob mouse model at 100 mg/kg, po after 6 hrs; type: functional, organism-based; set-up: dose 100 mg/kg
# Outline: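 Male ob/ob mice (11-13 weeks), selected for highest blood glucose and randomized to matched groups. Dosed 0 or 100 mg/kg by oral gavage in the morning, with food withheld for 6 h. Blood glucose was measured ~1/2 h predose and at 2, 4, 6 and 24 h, expressed as change from baseline.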
# Chain of Glucagon-like peptide 1 receptor (P43220 whole entry): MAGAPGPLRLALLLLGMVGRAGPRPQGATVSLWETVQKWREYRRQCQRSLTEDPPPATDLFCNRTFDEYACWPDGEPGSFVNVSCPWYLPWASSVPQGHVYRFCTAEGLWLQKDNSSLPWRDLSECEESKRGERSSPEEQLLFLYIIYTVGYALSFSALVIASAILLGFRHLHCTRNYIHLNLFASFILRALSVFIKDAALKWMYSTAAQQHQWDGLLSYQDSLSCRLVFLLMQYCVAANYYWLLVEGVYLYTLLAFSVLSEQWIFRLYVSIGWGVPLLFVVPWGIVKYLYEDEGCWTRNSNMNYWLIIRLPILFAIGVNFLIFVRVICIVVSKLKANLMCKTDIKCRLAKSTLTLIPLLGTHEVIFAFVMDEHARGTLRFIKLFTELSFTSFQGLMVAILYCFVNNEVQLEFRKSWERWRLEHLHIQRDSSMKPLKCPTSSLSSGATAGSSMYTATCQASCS
# Chain of Glucagon receptor (Homo sapiens, UniProt P47871) (P47871 whole entry): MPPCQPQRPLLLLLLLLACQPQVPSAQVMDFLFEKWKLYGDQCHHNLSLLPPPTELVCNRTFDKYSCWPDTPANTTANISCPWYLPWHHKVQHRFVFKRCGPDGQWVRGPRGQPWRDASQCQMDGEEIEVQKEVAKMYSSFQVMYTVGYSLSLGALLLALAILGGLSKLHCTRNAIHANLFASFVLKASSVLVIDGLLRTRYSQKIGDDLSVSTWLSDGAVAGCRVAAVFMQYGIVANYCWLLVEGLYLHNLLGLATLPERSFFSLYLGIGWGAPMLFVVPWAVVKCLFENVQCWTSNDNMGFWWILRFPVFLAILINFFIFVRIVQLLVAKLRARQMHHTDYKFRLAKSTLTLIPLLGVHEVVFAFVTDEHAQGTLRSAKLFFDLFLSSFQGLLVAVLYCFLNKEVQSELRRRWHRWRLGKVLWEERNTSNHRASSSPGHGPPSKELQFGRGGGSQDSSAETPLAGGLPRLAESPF
# Chain of Glucagon receptor (Rattus norvegicus, UniProt P30082) (P30082 whole entry): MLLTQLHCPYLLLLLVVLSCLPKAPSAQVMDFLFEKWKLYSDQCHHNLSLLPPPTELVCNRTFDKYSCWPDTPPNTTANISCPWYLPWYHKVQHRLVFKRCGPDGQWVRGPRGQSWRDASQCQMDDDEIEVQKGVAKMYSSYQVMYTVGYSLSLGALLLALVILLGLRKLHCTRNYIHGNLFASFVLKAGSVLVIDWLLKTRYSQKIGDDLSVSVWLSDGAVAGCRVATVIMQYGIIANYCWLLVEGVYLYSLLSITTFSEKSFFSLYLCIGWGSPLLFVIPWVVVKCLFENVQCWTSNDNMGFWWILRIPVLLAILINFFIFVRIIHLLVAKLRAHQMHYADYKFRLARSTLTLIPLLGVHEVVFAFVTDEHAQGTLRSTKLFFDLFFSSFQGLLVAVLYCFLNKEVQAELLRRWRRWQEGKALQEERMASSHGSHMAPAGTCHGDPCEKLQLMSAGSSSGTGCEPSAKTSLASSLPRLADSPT
Structure (SMILES),IC50 (Glucagon receptor [1]) [µM],IC50 [2] [µM],IC50 [3] [µM],further results
O=C(NCC(O)C(=O)O)c1ccc(CN(C(=O)Nc2cc(Cl)cc(Cl)c2)c2ccc(C3=CCCCC3)cc2)cc1 (racemic),0.014,0.701,,
O=C(O)CCNC(=O)c1ccc(CN(C(=O)Nc2cc(Cl)cc(Cl)c2)c2ccc(C3=CCCCC3)cc2)cc1,0.012,0.064,5,Ratio IC50 (BHK): 400; IC50 (Glucagon receptor [4]): 0.036 µM; IC50 (Hepatocyte [5]): 0.82 µM; Activity (Hepatocyte [6]): inactive; Activity (Hepatocyte [7]): inactive; Activity (Hepatocyte [8]): Active; IC50 [9]: 0.216 µM; Activity (Pancreas): Active
O=C(NC[C@@H](O)C(=O)O)c1ccc(CN(C(=O)Nc2cccc(Cl)c2)c2ccc(C3=CCCCC3)cc2)cc1,0.014,0.406,,
N#Cc1ccc(NC(=O)N(Cc2ccc(C(=O)NC[C@@H](O)C(=O)O)cc2)c2ccc(C3CCCCC3)cc2)cc1C(F)(F)F,0.009,0.198,,
O=C(NC[C@@H](O)C(=O)O)c1ccc(CN(C(=O)Nc2cc(Cl)cc(Cl)c2)c2ccc(C3=CCCCC3)cc2)cc1,0.0039,0.359,17,Ratio IC50 (BHK): 4300; half-life [10]: 53 min; bioavailability [11]: 32%; IC50 (Glucagon receptor [4]): 0.043 µM; IC50 (Hepatocyte [5]): 0.2 µM; Activity (Hepatocyte [6]): inactive; Activity (Hepatocyte [7]): inactive; Activity (Hepatocyte [8]): Active; Activity (Rattus norvegicus): Dose-dependent effect; minimal effective dose (Rattus norvegicus; read-out: MED): 3 mg/kg; Activity (Mus musculus): Active; IC50 [9]: 0.501 µM
CC(C)(C)c1cccc(NC(=O)N(Cc2ccc(C(=O)NC[C@@H](O)C(=O)O)cc2)c2ccc(C3CCCCC3)cc2)c1,0.018,0.074,,
O=C(NC[C@@H](O)C(=O)O)c1ccc(CN(C(=O)Nc2ccc(SC(F)(F)F)cc2)c2ccc(C3CCCCC3)cc2)cc1,0.006,0.012,,
Cc1cc(NC(=O)N(Cc2ccc(C(=O)NC[C@@H](O)C(=O)O)cc2)[C@H]2CC[C@H](C(C)(C)C)CC2)cc(C(F)(F)F)c1,0.01,0.098,,
O=C(NC[C@@H](O)C(=O)O)c1ccc(CN(C(=O)Nc2ccc3c(c2)C(F)(F)OC(F)(F)O3)c2ccc(C3=CCCCC3)cc2)cc1,0.006,0.083,,
O=C(NC[C@H](O)C(=O)O)c1ccc(CN(C(=O)Nc2cc(Cl)cc(Cl)c2)c2ccc(C3=CCCCC3)cc2)cc1,0.051,0.445,9.32,
O=C(NC[C@@H](O)C(=O)O)c1ccc(CN(C(=O)Nc2cccc(Br)c2)c2ccc(C3CCCCC3)cc2)cc1,0.008,0.216,,half-life [10]: 72 min; bioavailability [11]: 21%
O=C(NC[C@@H](O)C(=O)O)c1ccc(CN(C(=O)Nc2ccccc2)c2ccc(C3=CCCCC3)cc2)cc1,0.166,1.39,,
CC(C)(C)[C@H]1CC[C@H](N(Cc2ccc(C(=O)NC[C@H](O)C(=O)O)cc2)C(=O)Nc2cc(C(F)(F)F)cc(C(F)(F)F)c2)CC1,0.082,0.373,4.88,
CS(=O)(=O)c1cc(NC(=O)N(Cc2ccc(C(=O)NC[C@@H](O)C(=O)O)cc2)c2ccc(C3=CCCCC3)cc2)ccc1OC(F)(F)F,0.005,0.497,,half-life [10]: 55 min; bioavailability [11]: 10%
CC(C)(C)C1CCC(N(Cc2ccc(C(=O)NCCC(=O)O)cc2)C(=O)Nc2ccc(OC(F)(F)F)cc2)CC1 (stereo not given),0.0234,0.0283,2.54,IC50 (Glucagon receptor [4]): 0.023 µM; IC50 [9]: 0.042 µM; Activity (Pancreas): Active
CC(C)(C)c1ccc(N(Cc2ccc(C(=O)NCC(O)C(=O)O)cc2)C(=O)Nc2ccc(OC(F)(F)F)cc2)cc1 (racemic),0.055,0.315,,
Cc1cc(C)cc(NC(=O)N(Cc2ccc(C(=O)NC[C@@H](O)C(=O)O)cc2)[C@H]2CC[C@H](C(C)(C)C)CC2)c1,0.027,0.22,,
CC(C)(C)c1ccc(N(Cc2ccc(C(=O)NCCC(=O)O)cc2)C(=O)Nc2ccc(OC(F)(F)F)cc2)cc1,0.036,0.038,10.8,
COc1cc(NC(=O)N(Cc2ccc(C(=O)NC[C@@H](O)C(=O)O)cc2)c2ccc(C3CCCCC3)cc2)cc(C(F)(F)F)c1,0.009,0.145,,
O=C(NC[C@@H](O)C(=O)O)c1ccc(CN(C(=O)Nc2cc(Cl)cc(Cl)c2)c2ccc(C3CCCCC3)cc2)cc1,0.004,0.093,,
CC(C)(C)[C@H]1CC[C@H](N(Cc2ccc(C(=O)NC[C@@H](O)C(=O)O)cc2)C(=O)Nc2cc(C(F)(F)F)cc(C(F)(F)F)c2)CC1,0.008,0.087,7.73,half-life [10]: 41 min; bioavailability [11]: 11%
CC(C)(C)[C@H]1CC[C@H](N(Cc2ccc(C(=O)NCCC(=O)O)cc2)C(=O)Nc2cc(C(F)(F)F)cc(C(F)(F)F)c2)CC1,0.016,0.093,,
COc1cc(NC(=O)N(Cc2ccc(C(=O)NC[C@@H](O)C(=O)O)cc2)c2ccc(C3=CCCCC3)cc2)cc(C(F)(F)F)c1,0.014,0.279,,half-life [10]: 53 min; bioavailability [11]: 7%
CSc1cccc(NC(=O)N(Cc2ccc(C(=O)NC[C@@H](O)C(=O)O)cc2)c2ccc(C3CCCCC3)cc2)c1,0.009,0.411,,half-life [10]: 43 min; bioavailability [11]: 8%
CO[C@H](CNC(=O)c1ccc(CN(C(=O)Nc2cc(Cl)cc(Cl)c2)c2ccc(C3=CCCCC3)cc2)cc1)C(=O)O,0.693,3.02,21.8,
O=C(NC[C@@H](O)C(=O)O)c1ccc(CN(C(=O)Nc2cc(Br)cc(C(F)(F)F)c2)c2ccc(C3=CCCCC3)cc2)cc1,0.007,0.38,,half-life [10]: 46 min; bioavailability [11]: 14%
